Screens: PubChem, The Scripps Research Institute Molecular Screening Center
ABHD4 inh = inhibits mouse alpha/beta hydrolase domain 4; purified mABHD4, FP-Rh probe fluorescence polarization; inhibition, % at 8.92 µM; 0.54% of 370,000 active; AID 720543;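 active = inhibition exceeding the mean over every tested compound plus 3 SD, cut at about 30% in these data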
Target sequence (Q8VD66 whole entry, looked up, the tested form may be a part): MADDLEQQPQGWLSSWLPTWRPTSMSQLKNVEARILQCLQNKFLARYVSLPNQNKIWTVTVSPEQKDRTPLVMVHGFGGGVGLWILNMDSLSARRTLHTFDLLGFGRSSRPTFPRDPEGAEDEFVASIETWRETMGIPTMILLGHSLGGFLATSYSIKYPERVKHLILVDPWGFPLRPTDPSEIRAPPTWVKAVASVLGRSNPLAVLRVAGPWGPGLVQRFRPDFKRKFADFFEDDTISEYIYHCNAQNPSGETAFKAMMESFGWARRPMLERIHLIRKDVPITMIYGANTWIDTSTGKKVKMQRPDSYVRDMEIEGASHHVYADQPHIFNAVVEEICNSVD
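Test system: mouse ABHD4 enzyme, wild type. Reagent: FP-Rh fluorescent activity-based probe, added after compound pre-incubation. Timing: pre-incubation 45 min, probe exposure 60 min, at 25 °C. Technique: FP readout, ex 525 nm / em 598 nm. Benchmarks: high control S159A mutant with DMSO, low control median of compound wells.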
PRMT1 FP inh = blocks human protein arginine methyltransferase 1; Q99873; recombinant PRMT1, activity-based probe fluorescence polarization; inhibition, % at 2.79 µM; 1.3% of 370,000 active; AID 652257;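 active = inhibition above about 21% made by adding two undisclosed values, limit read from the data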
Target sequence (Q99873 whole entry, looked up): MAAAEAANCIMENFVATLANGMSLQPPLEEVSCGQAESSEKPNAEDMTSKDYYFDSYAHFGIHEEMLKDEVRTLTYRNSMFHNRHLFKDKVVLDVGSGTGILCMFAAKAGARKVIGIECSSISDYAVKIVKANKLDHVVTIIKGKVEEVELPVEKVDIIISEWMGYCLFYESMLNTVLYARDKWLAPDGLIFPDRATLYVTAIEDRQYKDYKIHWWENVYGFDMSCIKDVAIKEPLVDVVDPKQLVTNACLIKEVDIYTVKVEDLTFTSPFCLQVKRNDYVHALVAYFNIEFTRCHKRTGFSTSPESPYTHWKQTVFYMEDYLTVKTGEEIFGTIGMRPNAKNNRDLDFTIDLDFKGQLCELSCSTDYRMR
rCAG RNA binder = r(CAG) repeat RNA binding | TO-PRO-1 dye displacement fluorescence | inhibition, % at 3 µM | 1.3% of 370,000 active;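 active = inhibition above the plate cutoff, the mean of all test compounds on that plate plus 3 SD, cut at about 35% in these data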;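 note: higher means more dye released from RNA so lower well fluorescence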
SIAE inh = human SIAE inhibition, primary screen | inhibition, % at 9.66 µM | SIAE FP-Rh probe binding, fluorescence polarization | 0.69% of 370,000 active;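 active = inhibition above a cutoff: mean of compounds within the control limits plus 3 SD of those, cut at about 17% in these data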
TCR CD3 inh = inhibitors of human TCR-CD3 interaction; TAMRA-labeled TCR probe fluorescence, biochemical; inhibition, % at 9.4 µM; 0.37% of 360,000 active; in the data active = inhibition above about 19%;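 note: recombinant mutant TCR 2C K166C tagged with TAMRA read by polarization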
HTRA1 inhibitor = HTRA1 (human) protease inhibition; recombinant HTRA1, FP-rhodamine activity-based probe, fluorescence polarization; inhibition, % at 5.96 µM; 0.5% of 340,000 active; AID 504803; in the data active = inhibition above about 36%
rCAG binder conf = r(CAG) RNA repeat binding, confirmation. shares compounds with rCAG RNA binder. TO-PRO-1 dye displacement fluorescence. inhibition, % at 3 µM. 70% of 4,300 active;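 active = inhibition above a per-plate cutoff, the mean inhibition of sample wells plus 3 SD, cut at about 35% in these data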;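 note: loss of TO-PRO-1 fluorescence as compound displaces dye from 1x1 AA loop RNA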
DNA CAG counter = DNA CAG dye complex inhibition counter-screen. d(CAG) DNA oligo TO-PRO-1 dye displacement, fluorescence. shares compounds with rCAG RNA binder. 94% of 4,300 active. inhibition, % at 3 µM. AID 652068;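 active = inhibition above its plate's cutoff, the mean test-well inhibition plus 3 SD, cut at about 4.8% in these data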;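 note: hits displace the dye from DNA and so lower well fluorescence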
DNA CAG DR = disrupts DNA CAG TO-PRO-1 complex in dose response; shares compounds with rCAG RNA binder; IC50, µM; 20% of 250 active; DNA CAG/GTC duplex TO-PRO-1 dye displacement fluorescence; in the data active = IC50 below about 10 µM
Large screens that a line does not name were inactive (follow-up assays come after a bar, where shown). This is a sample that favours compounds with a hit; in the whole collection about 3.5% have one here.

Cc1csc(N/N=C/c2ccccc2F)n1	none
O=C(NC1CCCCN(Cc2cccc(Cl)c2)C1=O)c1cccc(C(F)(F)F)c1 (stereo unspecified)	none (no result: TCR CD3 inh, HTRA1 inhibitor)
CC(C)(C)c1ccc(CC(=O)N2CCC2(C)C(=O)NS(=O)(=O)c2ccccc2C(F)(F)F)cc1 (stereo unspecified)	rCAG RNA binder 57.8 (no result: HTRA1 inhibitor) | rCAG binder conf 44.8 | DNA CAG counter 13.4
O=C(N/N=C/c1ccc(Cl)cc1Cl)c1ccncc1	none
CCN(c1ccc(OC)cc1)S(=O)(=O)c1nnc(NC(=O)COc2ccccc2)s1	rCAG RNA binder 66.1 | rCAG binder conf 54.0 | DNA CAG counter 19.0
CCOC(=O)N1CCN(C(=O)c2cc3sccc3n2C)CC1	none
O=C(c1ccc(-c2cccc([N+](=O)[O-])c2)o1)N1CCN(c2ccc([N+](=O)[O-])cc2)CC1	none
C[C@H]1[C@@H](NC(=O)c2ccc(C(C)(C)C)cc2)CC[C@@]23CCCN2C(=O)CCC[C@@H]13	none (no result: rCAG RNA binder, TCR CD3 inh, HTRA1 inhibitor)
Cc1ccc(Sc2ccc(/C=C3/C(=O)NN(c4ccccc4)C3=O)o2)cc1	rCAG RNA binder 35.3 | rCAG binder conf 80.7 | DNA CAG counter 46.1
Cc1ccc(-n2c(SCC(=O)Nc3ccc(OCc4ccccc4)cc3)nnc2-c2cnccn2)cc1	none (no result: TCR CD3 inh, HTRA1 inhibitor)
COc1ccc(OCC(=O)Nc2nnc(S(=O)(=O)N3CCCCCC3)s2)cc1	rCAG RNA binder 40.5 | rCAG binder conf inactive | DNA CAG counter 7.5
COC(=O)c1cc(S(=O)(=O)N2CCN(C(C)=O)CC2)cn1C	none (no result: TCR CD3 inh, HTRA1 inhibitor)
N#Cc1cccc(NC(=O)OCCN2C(=O)CCC23CCC(c2ccccc2)CC3)c1 (stereo unspecified)	none (no result: TCR CD3 inh, HTRA1 inhibitor)
C[C@@H]1CCN(C2CC2)S(=O)(=O)c2ccc(N3CC[C@@H](N(C)C)C3)cc2O1	none (no result: TCR CD3 inh, HTRA1 inhibitor)
CCOc1ccc(C(=O)OCC(=O)NCCCc2ccccc2)cc1	none
O=C(O)COc1ccc(/C=C2/SC(=S)N(Cc3ccccc3)C2=O)cc1	rCAG RNA binder 76 | rCAG binder conf 85 | DNA CAG counter 52
O=C(Cc1ccc(S(=O)(=O)N2CCOCC2)s1)Nc1ccc2c(c1)CCC2	none
CC(C)(C)c1ccc(S(=O)(=O)NC(=O)C2(C)CCN2C(=O)Cc2cccc3ccccc23)cc1 (stereo unspecified)	rCAG RNA binder 71 (no result: HTRA1 inhibitor) | rCAG binder conf 62 | DNA CAG counter 25
CC(=O)c1cc(-c2csc(C=O)c2)c(=O)n2c1CCC2	none (no result: TCR CD3 inh, HTRA1 inhibitor)
C=CCN(CC#CC1=CCCCC1)CC1CC1	none (no result: TCR CD3 inh, HTRA1 inhibitor)
COc1ccc(/C=C2/S/C(=N/S(=O)(=O)Cc3ccccc3)NC2=O)cc1OC	rCAG RNA binder 53 | rCAG binder conf 44 | DNA CAG counter 12
Cc1ccc(C(=O)CNc2cc(C)ccc2C)cc1	none
O=C(O)CN1C(=O)/C(=C\c2cccc(OCc3ccc(Cl)cc3)c2)SC1=S	rCAG RNA binder 78.4 | rCAG binder conf 91.2 | DNA CAG counter 64.4
Cc1cc(C)c(S(=O)(=O)Nc2nnc(CC(C)C)s2)c(C)c1	rCAG RNA binder 49 | rCAG binder conf inactive | DNA CAG counter 8.4
Cc1nc2c(C(=O)NCc3ccccc3Cl)c[nH]n2c(=O)c1Cl	rCAG RNA binder 81 | rCAG binder conf 58 | DNA CAG counter 21
COc1ccc(C(=O)N/C(=C/c2ccc(Cl)cc2)C(=O)Nc2ccc(C(=O)O)cc2)cc1	rCAG RNA binder 46 | rCAG binder conf 42 | DNA CAG counter 12
COC(=O)c1cc(NS(=O)(=O)c2ccc(N3CCOCC3)c([N+](=O)[O-])c2)cc(C(=O)OC)c1	rCAG RNA binder 51.1 | rCAG binder conf 40.4 | DNA CAG counter 10.7
O=C(O)CCCCCN1C(=O)/C(=C/c2cn(-c3ccccc3)nc2-c2cccs2)SC1=S	rCAG RNA binder 56.6 | rCAG binder conf 69.1 | DNA CAG counter 39.1
Nc1[nH]c2cc([N+](=O)[O-])ccc2c1-c1ccccn1	rCAG RNA binder 41.0 | rCAG binder conf inactive | DNA CAG counter 19.3
O=[N+]([O-])c1cccc(OC[C@@H](O)CN2CCC(C(O)(c3ccccc3)c3ccccc3)CC2)c1	none (no result: TCR CD3 inh, HTRA1 inhibitor)
c1ccc(-c2c[nH]c3ccc(OCCN4CCOCC4)c(-c4ccccc4)c23)cc1	none (no result: TCR CD3 inh, HTRA1 inhibitor)
O=C(NCCc1ccccc1)c1ccc(S(=O)(=O)N2CCCCC2)cc1	none
Cc1ccc(S(=O)(=O)/N=C2/NC(=O)/C(=C\c3ccccc3)S2)cc1	rCAG RNA binder 83 | rCAG binder conf 76 | DNA CAG counter 36
CCOC(=O)[C@]12CCCCC/C=C\1N(CCc1ccc(Cl)cc1)C(=O)[C@H]2CC(=O)NCCCOC	none (no result: TCR CD3 inh, HTRA1 inhibitor)
Cc1ccccc1N1C(=O)C(Cl)=C(N2CCOCC2)C1=O	none
C/C(=N\N=C(/N)SC1CC(=O)N(c2ccccc2)C1=O)c1cccs1 (stereo unspecified)	rCAG RNA binder 41.6 | rCAG binder conf 35.1 | DNA CAG counter 8.3
COC(=O)c1cc(NS(=O)(=O)c2ccc(N3CCCCCC3)c([N+](=O)[O-])c2)cc(C(=O)OC)c1	rCAG RNA binder 38.8 | rCAG binder conf 60.1 | DNA CAG counter 19.7
O=C(c1ccco1)N1N=C(c2cccs2)CC1c1cc([N+](=O)[O-])ccc1O (stereo unspecified)	rCAG RNA binder 54 | rCAG binder conf 35 | DNA CAG counter 13
O=C(O)C1=CC[C@@H](c2ccc(Cl)cc2)N(S(=O)(=O)c2ccc(Cl)cc2)[C@H]1c1ccc(F)cc1	rCAG RNA binder 70.1 | rCAG binder conf 67.7 | DNA CAG counter 30.0
Cc1[nH]n(-c2ccccc2)c(=O)c1C(c1ccc(O)c([N+](=O)[O-])c1)c1c(C)[nH]n(-c2ccccc2)c1=O	rCAG RNA binder 46 | rCAG binder conf inactive | DNA CAG counter 7.8
c1ccc2cc3[nH]c(CNc4nc(N5CCOCC5)nc5c4ncn5-c4ccsc4)nc3cc2c1	none (no result: rCAG RNA binder, TCR CD3 inh, HTRA1 inhibitor)
Cc1ccc(-c2nn(-c3ccccc3)cc2/C=N/NS(=O)(=O)c2ccccc2)cc1	rCAG RNA binder 37 | rCAG binder conf 41 | DNA CAG counter 14
O=C(O)c1ccccc1-c1ccccc1C(=O)Nc1cccc(-c2nc3ccccc3o2)c1	rCAG RNA binder 65 | rCAG binder conf 60 | DNA CAG counter 22
CC(C)(C)c1ccc(CC(=O)N2CCC2(C)C(=O)NS(=O)(=O)Cc2ccccc2)cc1 (stereo unspecified)	rCAG RNA binder 41.2 (no result: HTRA1 inhibitor) | rCAG binder conf 35.6 | DNA CAG counter 9.3
CC1(C(=O)NS(=O)(=O)c2ccc(F)cc2F)CCN1C(=O)Cc1ccc(-c2ccccc2)cc1 (stereo unspecified)	rCAG RNA binder 58.5 (no result: HTRA1 inhibitor) | rCAG binder conf 44.3 | DNA CAG counter 10.7
